Experimental data from different studies.
Each line is one published result; the experiments were not run side by side.
ADRB1: Beta-1 adrenergic receptor (ADRB1, Homo sapiens, UniProt P08588)
PKN1: Serine/threonine-protein kinase N1 (PKN1, Homo sapiens, UniProt Q16512)
HDAC9: Histone deacetylase 9 (HDAC9, Homo sapiens, UniProt Q9UKV0)

CC(C)OC(=O)CNc1cccc(CN(Cc2ccc(-n3cccn3)cc2)S(=O)(=O)c2cccnc2)n1 — inhibition (ADRB1; ligand displacement; radioligand; 10 µM): 0%
COc1cc(-c2cncc3c2CN(C)Cc2cc(N4CCNCC4)ccc2-3)cc(OC)c1OC — remaining activity (PKN1; enzyme activity; inhibitor; 1 µM): 102%
Cc1cc([C@@H](C)Nc2ccccc2C(=O)O)c2nc(N3CCC(F)(F)CC3)c(C#N)c(=O)n2c1 — remaining binding (NUAK family SNF1-like kinase 2 (NUAK2, Homo sapiens, UniProt Q9H093); binding; competition with immobilised ligand; 10 µM): 70%
C=CC(=O)N1CCC(COCC(=O)N2CCN(c3nc(-c4cnc(N)nc4C(F)F)nc(N4CCOC[C@@H]4C)n3)CC2)CC1 — remaining binding (PKN1; binding; competition with immobilised ligand; 1 µM): 100%
CNc1ncc2c(/C=C/C(=O)N3CCC(OC)CC3)nn(Cc3cccc(C(F)(F)F)c3)c2n1 — remaining activity (Cyclin-dependent kinase 18, with cyclin Y (CDK18, Homo sapiens, UniProt Q07002); enzyme activity; inhibitor; radiometric; 1 µM): 99%
O=C(/C=C/c1cccc(OS(=O)(=O)Oc2ccc(C(F)(F)F)cc2)c1)NO — inhibition (HDAC9; enzyme activity; inhibitor; fluorescence; 10 µM): 13%
O=C(O)CNc1cccc(CN(Cc2ccc(-n3cccn3)cc2)S(=O)(=O)c2cccnc2)n1 — inhibition (ADRB1; ligand displacement; radioligand; 10 µM): 2%
O=C(NO)c1cc(F)cc(OS(=O)(=O)Oc2ccccc2)c1 — inhibition (HDAC9; enzyme activity; inhibitor; fluorescence; 10 µM): 33%
C[C@H]1O[C@H](O[C@H]2[C@H](O)[C@@H](O)[C@@H](O[C@H]3[C@H](O)[C@@H](O)C(O)O[C@@H]3CO)O[C@@H]2CO)[C@H](O)[C@@H](O)[C@@H]1N[C@H]1C=C(CO)[C@@H](O)[C@H](O)[C@H]1O (some centres unmarked) — inhibition (Pancreatic alpha-amylase (Homo sapiens, UniProt P04746); enzyme activity; inhibitor; 200 µg/mL): 97.5%
N=c1c[n+](N2CCOCC2)[n-]o1 — KI (inactivation) (NAD-dependent protein deacylase sirtuin-5, mitochondrial (SIRT5, Homo sapiens, UniProt Q9NXA8); enzyme activity; inhibitor): 4 µM
O=C(NO)c1cncc(OS(=O)(=O)Oc2ccc(-n3ccnc3)cc2)c1 — inhibition (HDAC9; enzyme activity; inhibitor; fluorescence; 10 µM): 49%
